Measurements collected from several papers.
Compare with care: the assays were run in different laboratories.
Target: Activated CDC42 kinase 1 (TNK2, Homo sapiens, UniProt Q07912)

SMILES	test	setting	measurement	result
CNC(=O)c1ccc(Nc2ncc(C(F)(F)F)c(NCc3nccnc3N(C)S(C)(=O)=O)n2)cc1	cell-free assay, competition with immobilised ligand	0.1 µM	remaining binding	100%
Nc1ncnc2occ(-c3ccc(NC(=O)Nc4cc(C(F)(F)F)ccc4F)cc3)c12	cell-free assay, inhibitor	20 µM	remaining signal	13%
O=C(N1CCS(=O)(=O)CC1)N1C[C@H](c2ccc(OC(F)(F)F)cc2)C[C@H](c2nc(C3CC3)no2)C1	cell-free assay, competition with immobilised ligand	1 µM	remaining binding	97%
CC(C)(C)c1nc2c(s1)c1nc(N)ncc1c1ccc(NS(=O)(=O)c3c(F)cccc3F)c(F)c12	enzyme activity, inhibitor, radiometric	1 µM	remaining activity	75%
COc1cccc2c(NCc3ccccc3)nc(-n3c(N)nc4ccccc43)nc12	target engagement in cells, inhibitor, chemoproteomics	20 mM	inhibition	18.9%
Cc1cnc(NC2CCOCC2)nc1-n1cnc(C(=O)NC(CN)c2cc(F)cc(Cl)c2)c1 (centres unmarked)	enzyme activity, inhibitor, radiometric	1 µM	remaining activity	110%
CS(=O)(=O)CCNCc1ccc(-c2ccc3ncnc(Nc4ccc(OCc5cccc(F)c5)c(Cl)c4)c3c2)o1	cell-free assay	0.5 µM	remaining signal	97.5%
N#CC1(c2ccccn2)CCN(Cc2cc(C(=O)N3CCCC3)c(=O)n3ccccc23)CC1	cell-free assay, competition with immobilised ligand	1 µM	remaining binding	85%
O=C(Nc1cnn(-c2csc(C(=O)NC3COC3)c2)c1)Nc1c(F)cccc1Cl	enzyme activity, inhibitor	5 µM	remaining activity	94.6%
Cc1cc(NC(=O)c2cccc3cc(-c4cccc5[nH]nc(N)c45)ccc23)ccc1F	enzyme activity, inhibitor	0.1 µM	activity vs control	107%
O=C(O)c1cc(-c2ccc(C3CCNCC3)cc2)c2ccc(-c3ccc(C(F)(F)F)cc3)cc2c1	cell-free assay, competition with immobilised ligand	1 µM	remaining binding	100%
Cc1ccc(C(=O)NCc2ccsc2)cc1C#Cc1cn(C(C)C)c2ncnc(N)c12	enzyme activity, inhibitor	1 µM	activity vs control	19%
O=C1NC(=O)c2cc(Nc3ccc(F)cc3)c(Nc3ccc(F)cc3)cc21	cell-free assay	0.5 µM	remaining signal	93.2%
CN(C)C(=O)Cn1cc(-c2nc(C3(c4ccc(-c5cnc(N)nc5)cc4)CC3)no2)cn1	cell-free assay, competition with immobilised ligand	1 µM	remaining binding	96%
Cc1sc(C(=O)NC2COC2)cc1-n1cc(NC(=O)Nc2c(F)cccc2Cl)cn1	enzyme activity, inhibitor	10 µM	remaining activity	106%
c1ccc(CNc2nc(N3CCOc4ccccc43)nc3c2CCCC3)cc1	target engagement in cells, inhibitor, chemoproteomics	20 mM	inhibition	-11.3%
Cc1ccc(C(=O)Nc2ccc(CN3CCN(C)CC3)c(C(F)(F)F)c2)cc1C#Cc1cnc2cccnn12	enzyme activity, inhibitor	23.5 nM	remaining activity	100%
